Measurements taken from ChEMBL document CHEMBL4689842, “EUbOPEN Chemogenomics Library wave 1” (2021).

Tests used:
Format in all cases: toxicity, cell-based
U2OS [1] = experiment: Incucyte cell viability with U2OS; settings: human, 10 µM, compound concentration 10 uM; also: filed as whole numbers so only -1 and 0 and 1 occur
Fibroblast = experiment: Incucyte cell viability with human fibroblast; settings: 10 µM, compound concentration 10 uM; also: filed as whole numbers so only -1 and 0 and 1 occur
U2OS [2] = experiment: Multiplex assay against U2OS; settings: human
Outline: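 Live cells were stained at seeding with Hoechst33342, BioTracker Green Microtubule Cytoskeleton Dye, MitoTracker Red and Annexin V Alexa Fluor 680, then imaged on a CQ1 microscope at 37°C and 5% CO2 after compound addition. CellPathfinder machine-learning gating split cells into Hoechst high-intensity objects or normal cells. Normal cells were split into healthy, pyknosed or fragmented nuclei, and pyknosed cells into mitotic or apoptotic. Tubulin, mitochondrial-mass and membrane-permeability phenotypes are per cents of healthy-nucleus cells.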

HEK-293T = experiment: Incucyte cell viability with HEK293T; settings: human, 10 µM, compound concentration 10 uM; also: filed as whole numbers so only -1 and 0 and 1 occur
[3] = 6 h, replicate number 1, timepoint 6 hours
[4] = 12 h, replicate number 1, timepoint 12 hours
[5] = 18 h, replicate number 1, timepoint 18 hours
[6] = 24 h, replicate number 1, timepoint 24 hours
[7] = 12 h, 1 µM, compound concentration 1 uM, replicate 1
[8] = 12 h, 1 µM, compound concentration 1 uM, replicate 2
[9] = 12 h, 10 µM, compound concentration 10 uM, replicate 1
[10] = 12 h, 10 µM, compound concentration 10 uM, replicate 2
[11] = 24 h, 1 µM, compound concentration 1 uM, replicate 1
[12] = 24 h, 1 µM, compound concentration 1 uM, replicate 2
[13] = 24 h, 10 µM, compound concentration 10 uM, replicate 1
[14] = 24 h, 10 µM, compound concentration 10 uM, replicate 2
[15] = 48 h, 1 µM, compound concentration 1 uM, replicate 1
[16] = 48 h, 1 µM, compound concentration 1 uM, replicate 2
[17] = 48 h, 10 µM, compound concentration 10 uM, replicate 1
[18] = 48 h, 10 µM, compound concentration 10 uM, replicate 2

Cc1c(P(=S)(c2ccccc2)c2ccccc2)n2ccccc2[n+]1C/C=C/c1ccccc1.[Br-]
Growth Rate (U2OS [1]; [3]): 0
Growth Rate (U2OS [1]; [4]): 0
Growth Rate (U2OS [1]; [5]): 0
Growth Rate (U2OS [1]; [6]): 0
Growth Rate (Fibroblast; 0 h, replicate number 1, timepoint 0 hours): 0
Growth Rate (Fibroblast; [3]): 0
Growth Rate (Fibroblast; [4]): 0
Growth Rate (Fibroblast; [5]): 0
Growth Rate (Fibroblast; [6]): 0
Population Apoptotic (%) (U2OS [2]; [7]): 54%
Population Fragmented Nuclei (%) (U2OS [2]; [7]): 21%
Population Healthy Nuclei (%) (U2OS [2]; [7]): 69%
Population Hoechst High Intensity Objects (%) (U2OS [2]; [7]): 5%
Population Membrane Permeable-Phenotype (%) (U2OS [2]; [7]): 13%
Population Mitochondria Different-Phenotype (%) (U2OS [2]; [7]): 35%
Population Mitotic Cells (%) (U2OS [2]; [7]): 45%
Population Normal (%) (U2OS [2]; [7]): 94%
Population Pyknosed Nuclei (%) (U2OS [2]; [7]): 9%
Population Tubulin-Different-Phenotype (%) (U2OS [2]; [7]): 26%
Total Cell Count (U2OS [2]; [7]): 133
Population Apoptotic (%) (U2OS [2]; [8]): 75%
Population Fragmented Nuclei (%) (U2OS [2]; [8]): 50%
Population Healthy Nuclei (%) (U2OS [2]; [8]): 45%
Population Hoechst High Intensity Objects (%) (U2OS [2]; [8]): 22%
Population Membrane Permeable-Phenotype (%) (U2OS [2]; [8]): 10%
Population Mitochondria Different-Phenotype (%) (U2OS [2]; [8]): 50%
Population Mitotic Cells (%) (U2OS [2]; [8]): 25%
Population Normal (%) (U2OS [2]; [8]): 77%
Population Pyknosed Nuclei (%) (U2OS [2]; [8]): 4%
Population Tubulin-Different-Phenotype (%) (U2OS [2]; [8]): 31%
Total Cell Count (U2OS [2]; [8]): 93
Population Apoptotic (%) (U2OS [2]; [9]): 89%
Population Fragmented Nuclei (%) (U2OS [2]; [9]): 28%
Population Healthy Nuclei (%) (U2OS [2]; [9]): 9%
Population Hoechst High Intensity Objects (%) (U2OS [2]; [9]): 21%
Population Membrane Permeable-Phenotype (%) (U2OS [2]; [9]): 88%
Population Mitochondria Different-Phenotype (%) (U2OS [2]; [9]): 100%
Population Mitotic Cells (%) (U2OS [2]; [9]): 10%
Population Normal (%) (U2OS [2]; [9]): 78%
Population Pyknosed Nuclei (%) (U2OS [2]; [9]): 61%
Population Tubulin-Different-Phenotype (%) (U2OS [2]; [9]): 100%
Total Cell Count (U2OS [2]; [9]): 121
Population Apoptotic (%) (U2OS [2]; [10]): 94%
Population Fragmented Nuclei (%) (U2OS [2]; [10]): 21%
Population Healthy Nuclei (%) (U2OS [2]; [10]): 10%
Population Hoechst High Intensity Objects (%) (U2OS [2]; [10]): 8%
Population Membrane Permeable-Phenotype (%) (U2OS [2]; [10]): 83%
Population Mitochondria Different-Phenotype (%) (U2OS [2]; [10]): 83%
Population Mitotic Cells (%) (U2OS [2]; [10]): 5%
Population Normal (%) (U2OS [2]; [10]): 91%
Population Pyknosed Nuclei (%) (U2OS [2]; [10]): 68%
Population Tubulin-Different-Phenotype (%) (U2OS [2]; [10]): 83%
Total Cell Count (U2OS [2]; [10]): 108
Population Apoptotic (%) (U2OS [2]; [11]): 55%
Population Fragmented Nuclei (%) (U2OS [2]; [11]): 12%
Population Healthy Nuclei (%) (U2OS [2]; [11]): 73%
Population Hoechst High Intensity Objects (%) (U2OS [2]; [11]): 5%
Population Membrane Permeable-Phenotype (%) (U2OS [2]; [11]): 12%
Population Mitochondria Different-Phenotype (%) (U2OS [2]; [11]): 18%
Population Mitotic Cells (%) (U2OS [2]; [11]): 45%
Population Normal (%) (U2OS [2]; [11]): 94%
Population Pyknosed Nuclei (%) (U2OS [2]; [11]): 13%
Population Tubulin-Different-Phenotype (%) (U2OS [2]; [11]): 12%
Total Cell Count (U2OS [2]; [11]): 174
Population Apoptotic (%) (U2OS [2]; [12]): 75%
Population Fragmented Nuclei (%) (U2OS [2]; [12]): 55%
Population Healthy Nuclei (%) (U2OS [2]; [12]): 40%
Population Hoechst High Intensity Objects (%) (U2OS [2]; [12]): 33%
Population Membrane Permeable-Phenotype (%) (U2OS [2]; [12]): 9%
Population Mitochondria Different-Phenotype (%) (U2OS [2]; [12]): 31%
Population Mitotic Cells (%) (U2OS [2]; [12]): 25%
Population Normal (%) (U2OS [2]; [12]): 66%
Population Pyknosed Nuclei (%) (U2OS [2]; [12]): 3%
Population Tubulin-Different-Phenotype (%) (U2OS [2]; [12]): 15%
Total Cell Count (U2OS [2]; [12]): 124
Population Fragmented Nuclei (%) (U2OS [2]; [13]): 34%
Population Healthy Nuclei (%) (U2OS [2]; [13]): 4%
Population Hoechst High Intensity Objects (%) (U2OS [2]; [13]): 14%
Population Membrane Permeable-Phenotype (%) (U2OS [2]; [13]): 75%
Population Mitochondria Different-Phenotype (%) (U2OS [2]; [13]): 100%
Population Normal (%) (U2OS [2]; [13]): 85%
Population Pyknosed Nuclei (%) (U2OS [2]; [13]): 61%
Population Tubulin-Different-Phenotype (%) (U2OS [2]; [13]): 100%
Total Cell Count (U2OS [2]; [13]): 154
Population Apoptotic (%) (U2OS [2]; [14]): 100%
Population Fragmented Nuclei (%) (U2OS [2]; [14]): 23%
Population Healthy Nuclei (%) (U2OS [2]; [14]): 38%
Population Hoechst High Intensity Objects (%) (U2OS [2]; [14]): 26%
Population Membrane Permeable-Phenotype (%) (U2OS [2]; [14]): 81%
Population Mitochondria Different-Phenotype (%) (U2OS [2]; [14]): 81%
Population Mitotic Cells (%) (U2OS [2]; [14]): 0%
Population Normal (%) (U2OS [2]; [14]): 73%
Population Pyknosed Nuclei (%) (U2OS [2]; [14]): 38%
Population Tubulin-Different-Phenotype (%) (U2OS [2]; [14]): 81%
Total Cell Count (U2OS [2]; [14]): 163
Population Fragmented Nuclei (%) (U2OS [2]; [15]): 7%
Population Healthy Nuclei (%) (U2OS [2]; [15]): 85%
Population Hoechst High Intensity Objects (%) (U2OS [2]; [15]): 5%
Population Membrane Permeable-Phenotype (%) (U2OS [2]; [15]): 3%
Population Mitochondria Different-Phenotype (%) (U2OS [2]; [15]): 13%
Population Normal (%) (U2OS [2]; [15]): 94%
Population Pyknosed Nuclei (%) (U2OS [2]; [15]): 7%
Population Tubulin-Different-Phenotype (%) (U2OS [2]; [15]): 11%
Total Cell Count (U2OS [2]; [15]): 277
Population Apoptotic (%) (U2OS [2]; [16]): 60%
Population Fragmented Nuclei (%) (U2OS [2]; [16]): 42%
Population Healthy Nuclei (%) (U2OS [2]; [16]): 49%
Population Hoechst High Intensity Objects (%) (U2OS [2]; [16]): 25%
Population Membrane Permeable-Phenotype (%) (U2OS [2]; [16]): 5%
Population Mitochondria Different-Phenotype (%) (U2OS [2]; [16]): 21%
Population Mitotic Cells (%) (U2OS [2]; [16]): 40%
Population Normal (%) (U2OS [2]; [16]): 74%
Population Pyknosed Nuclei (%) (U2OS [2]; [16]): 8%
Population Tubulin-Different-Phenotype (%) (U2OS [2]; [16]): 8%
Total Cell Count (U2OS [2]; [16]): 213
Population Fragmented Nuclei (%) (U2OS [2]; [17]): 43%
Population Healthy Nuclei (%) (U2OS [2]; [17]): 3%
Population Hoechst High Intensity Objects (%) (U2OS [2]; [17]): 19%
Population Membrane Permeable-Phenotype (%) (U2OS [2]; [17]): 66%
Population Mitochondria Different-Phenotype (%) (U2OS [2]; [17]): 100%
Population Normal (%) (U2OS [2]; [17]): 80%
Population Pyknosed Nuclei (%) (U2OS [2]; [17]): 53%
Population Tubulin-Different-Phenotype (%) (U2OS [2]; [17]): 100%
Total Cell Count (U2OS [2]; [17]): 207
Population Apoptotic (%) (U2OS [2]; [18]): 100%
Population Fragmented Nuclei (%) (U2OS [2]; [18]): 75%
Population Healthy Nuclei (%) (U2OS [2]; [18]): 18%
Population Hoechst High Intensity Objects (%) (U2OS [2]; [18]): 21%
Population Membrane Permeable-Phenotype (%) (U2OS [2]; [18]): 75%
Population Mitochondria Different-Phenotype (%) (U2OS [2]; [18]): 75%
Population Mitotic Cells (%) (U2OS [2]; [18]): 0%
Population Normal (%) (U2OS [2]; [18]): 78%
Population Pyknosed Nuclei (%) (U2OS [2]; [18]): 6%
Population Tubulin-Different-Phenotype (%) (U2OS [2]; [18]): 75%
Total Cell Count (U2OS [2]; [18]): 153
Growth Rate (HEK-293T; 0 h, replicate number 2, timepoint 0 hours): 1
Growth Rate (HEK-293T; [3]): 0
Growth Rate (HEK-293T; [4]): 0
Growth Rate (HEK-293T; [5]): 0
Growth Rate (HEK-293T; [6]): 0
